# According to ChEMBL document CHEMBL3272208, “(Vinylaryloxy)acetic acids. A new class of diuretic agents. 3. ((2-Nitro-1-alkenyl)aryloxy)acetic acids” (1976):
# Experiments:
# [1] = system: Canis familiaris; test: Diuretic activity in mongrel dog assessed as sodium level in excreted urine at 5 mg/kg, iv measured […] after dosage (reference value: 1 to 91 uequiv/min); format: functional, Canis lupus familiaris
# In short: (§1)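 Compounds were given iv to dogs as Na salts in H2O. […] The baseline is the mean of two 15-min periods before dosing. The response is the mean of two consecutive 15-min periods of maximal Na+ excretion, usually 15–45 min post-dose. Na+, K+ and Cl- are in μequiv/min and urine volume in ml/min, reported as control/drug.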
# [2] = system: Canis familiaris; test: Diuretic activity in mongrel dog assessed as potassium level in excreted urine at 5 mg/kg, iv measured between 15 to 45 mins after dosage (reference value: 12 to 70 uequiv/min); format: functional, Canis lupus familiaris; in short: as §1
# [3] = system: Canis familiaris; test: Diuretic activity in mongrel dog assessed as chloride level in excreted urine at 5 mg/kg, iv measured between 15 to 45 mins after dosage (reference value: 1 to 65 uequiv/min); format: functional, Canis lupus familiaris; in short: as §1
# [4] = system: Canis familiaris; test: Diuretic activity in mongrel dog assessed as volume of excreted urine at 5 mg/kg, iv measured between 15 to 45 mins after dosage (reference value: 1 to 5 ml/min); format: functional, Canis lupus familiaris; in short: as §1
# [5] = system: Canis familiaris; test: Diuretic activity in mongrel dog assessed as sodium level in excreted urine at 5 mg/kg, po measured for 6 hrs (reference value: 2 mequivalents); format: functional, Canis lupus familiaris
# [6] = system: Canis familiaris; test: Diuretic activity in mongrel dog assessed as potassium level in excreted urine at 5 mg/kg, po measured for 6 hrs (reference value: 1 mequivalents); format: functional, Canis lupus familiaris
# [7] = system: Canis familiaris; test: Diuretic activity in mongrel dog assessed as chloride level in excreted urine at 5 mg/kg, po measured for 6 hrs (reference value: 2 mequivalents); format: functional, Canis lupus familiaris
# [8] = system: Canis familiaris; test: Diuretic activity in mongrel dog assessed as volume of excreted urine at 5 mg/kg, po measured for 6 hrs (RVb = 180 ml)
# [9] = system: Canis familiaris; test: Diuretic activity in mongrel dog assessed as sodium level in excreted urine at 1 mg/kg, iv measured […] after dosage (reference value: 3 to 95 uequiv/min); format: functional, Canis lupus familiaris
# In short: (§2)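 Compounds were given iv to dogs as Na salts in H2O. The baseline is the mean of two 15-min periods before dosing. The response is the mean of two consecutive 15-min periods of maximal Na+ excretion, usually 15–45 min post-dose. Na+, K+ and Cl- are in μequiv/min and urine volume in ml/min, reported as control/drug.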
# [10] = system: Canis familiaris; test: Diuretic activity in mongrel dog assessed as potassium level in excreted urine at 1 mg/kg, iv measured between 15 to 45 mins after dosage (reference value: 6 to 47 uequiv/min); format: functional, Canis lupus familiaris; in short: as §1
# [11] = system: Canis familiaris; test: Diuretic activity in mongrel dog assessed as chloride level in excreted urine at 1 mg/kg, iv measured between 15 to 45 mins after dosage (reference value: 1 to 70 uequiv/min); format: functional, Canis lupus familiaris; in short: as §2
# [12] = system: Canis familiaris; test: Diuretic activity in mongrel dog assessed as volume of excreted urine at 1 mg/kg, iv measured between 15 to 45 mins after dosage (reference value: 1 to 4 ml/min); format: functional, Canis lupus familiaris; in short: as §1
# [13] = system: Canis familiaris; test: Diuretic activity in mongrel dog assessed as sodium level in excreted urine at 10 mg/kg, iv measured […] after dosage (reference value: 5 to 66 uequiv/min); format: functional, Canis lupus familiaris; in short: as §1
# [14] = system: Canis familiaris; test: Diuretic activity in mongrel dog assessed as potassium level in excreted urine at 10 mg/kg, iv measured between 15 to 45 mins after dosage (reference value: 7 to 63 uequiv/min); format: functional, Canis lupus familiaris; in short: as §1
# [15] = system: Canis familiaris; test: Diuretic activity in mongrel dog assessed as chloride level in excreted urine at 10 mg/kg, iv measured between 15 to 45 mins after dosage (reference value: 3 to 64 uequiv/min); format: functional, Canis lupus familiaris; in short: as §2
# [16] = system: Canis familiaris; test: Diuretic activity in mongrel dog assessed as volume of excreted urine at 10 mg/kg, iv measured between 15 to 45 mins after dosage (reference value: 1 to 4 ml/min); format: functional, Canis lupus familiaris; in short: as §1
# [17] = system: Canis familiaris; test: Diuretic activity in mongrel dog assessed as sodium level in excreted urine at 1 mg/kg, po measured for 6 hrs (reference value: 2 mequivalents); format: functional, Canis lupus familiaris
# [18] = system: Canis familiaris; test: Diuretic activity in mongrel dog assessed as potassium level in excreted urine at 1 mg/kg, po measured for 6 hrs (reference value: 1 mequivalents); format: functional, Canis lupus familiaris
# [19] = system: Canis familiaris; test: Diuretic activity in mongrel dog assessed as chloride level in excreted urine at 1 mg/kg, po measured for 6 hrs (reference value: 2 mequivalents); format: functional, Canis lupus familiaris
# [20] = system: Canis familiaris; test: Diuretic activity in mongrel dog assessed as volume of excreted urine at 1 mg/kg, po measured for 6 hrs (RVb = 180 ml)
# [21] = system: Canis familiaris; test: Diuretic activity in mongrel dog assessed as sodium level in excreted urine at 0.4 mg/kg, po measured for 6 hrs (reference value: 2 mequivalents); format: functional, Canis lupus familiaris
# [22] = system: Canis familiaris; test: Diuretic activity in mongrel dog assessed as potassium level in excreted urine at 0.4 mg/kg, po measured for 6 hrs (reference value: 1 mequivalents); format: functional, Canis lupus familiaris
# [23] = system: Canis familiaris; test: Diuretic activity in mongrel dog assessed as chloride level in excreted urine at 0.4 mg/kg, po measured for 6 hrs (reference value: 2 mequivalents); format: functional, Canis lupus familiaris
# [24] = system: Canis familiaris; test: Diuretic activity in mongrel dog assessed as volume of excreted urine at 0.4 mg/kg, po measured for 6 hrs (RVb = 180 ml)
smiles,measurement,setting,value
O=C(O)COc1c(Cl)cc(Cl)cc1/C=C/[N+](=O)[O-],Activity,[1],33 uEq/min
same,Activity,[2],33 uEq/min
same,Activity,[3],3 uEq/min
same,Activity,[4],2 mL/min
COC(=O)COc1ccc(/C=C(\C)[N+](=O)[O-])c(Cl)c1Cl,Activity,[5],37 milliequivalent
same,Activity,[6],7 milliequivalent
same,Activity,[7],47 milliequivalent
same,Activity,[8],769 mL
C/C(=C\c1ccc(OCC(=O)O)c(Cl)c1)[N+](=O)[O-],Activity,[9],734 uEq/min
same,Activity,[10],142 uEq/min
same,Activity,[11],766 uEq/min
same,Activity,[12],8 mL/min
CC/C(=C\c1cc(Cl)ccc1OCC(=O)O)[N+](=O)[O-],Activity,[1],117 uEq/min
same,Activity,[2],48 uEq/min
same,Activity,[3],75 uEq/min
same,Activity,[4],4 mL/min
CC/C(=C\c1cccc(OCC(=O)O)c1)[N+](=O)[O-],Activity,[13],452 uEq/min
same,Activity,[14],76 uEq/min
same,Activity,[15],639 uEq/min
same,Activity,[16],7 mL/min
C/C(=C\c1cc(Cl)cc(Cl)c1OCC(=O)O)[N+](=O)[O-],Activity,[1],80 uEq/min
same,Activity,[2],25 uEq/min
same,Activity,[3],41 uEq/min
same,Activity,[4],3 mL/min
O=C(O)COc1ccc(/C=C/[N+](=O)[O-])cc1Cl,Activity,[13],201 uEq/min
same,Activity,[14],65 uEq/min
same,Activity,[15],146 uEq/min
same,Activity,[16],3 mL/min
CC/C(=C\c1ccc(C(=O)O)cc1Cl)[N+](=O)[O-],Activity,[13],182 uEq/min
same,Activity,[14],63 uEq/min
same,Activity,[15],146 uEq/min
same,Activity,[16],3 mL/min
C/C(=C\c1ccc(OCC(=O)O)cc1Cl)[N+](=O)[O-],Activity,[9],683 uEq/min
same,Activity,[10],92 uEq/min
same,Activity,[11],765 uEq/min
same,Activity,[12],7 mL/min
same,Activity,[17],16 milliequivalent
same,Activity,[18],5 milliequivalent
same,Activity,[19],22 milliequivalent
same,Activity,[20],402 mL
O=C(O)COc1ccc(/C=C/[N+](=O)[O-])c(Cl)c1Cl,Activity,[9],132 uEq/min
same,Activity,[10],7 uEq/min
same,Activity,[11],47 uEq/min
same,Activity,[12],4 mL/min
CC/C(=C\c1ccc(OCC(=O)O)c(C)c1C)[N+](=O)[O-],Activity,[9],1583 uEq/min
same,Activity,[10],118 uEq/min
same,Activity,[11],1650 uEq/min
same,Activity,[12],13 mL/min
CC/C(=C\c1ccc(OCC(=O)O)c(Cl)c1Cl)[N+](=O)[O-],Activity,[9],1174 uEq/min
same,Activity,[10],89 uEq/min
same,Activity,[11],1295 uEq/min
same,Activity,[12],10 mL/min
same,Activity,[17],26 milliequivalent
same,Activity,[18],5 milliequivalent
same,Activity,[19],28 milliequivalent
same,Activity,[20],465 mL
CC/C(=C\c1ccc(OC(C)C(=O)O)c(Cl)c1Cl)[N+](=O)[O-] (stereo not given),Activity,[9],490 uEq/min
same,Activity,[10],67 uEq/min
same,Activity,[11],528 uEq/min
same,Activity,[12],7 mL/min
O=C(O)COc1ccc(/C=C/[N+](=O)[O-])cc1,Activity,[1],80 uEq/min
same,Activity,[2],35 uEq/min
same,Activity,[3],5 uEq/min
same,Activity,[4],2 mL/min
C/C(=C\c1ccc(OC(C)C(=O)O)c(Cl)c1Cl)[N+](=O)[O-] (stereo not given),Activity,[1],1191 uEq/min
same,Activity,[2],74 uEq/min
same,Activity,[3],1228 uEq/min
same,Activity,[4],9 mL/min
CC/C(=C\c1ccc(OCC(=O)O)c(Cl)c1)[N+](=O)[O-],Activity,[9],1618 uEq/min
same,Activity,[10],131 uEq/min
same,Activity,[11],1727 uEq/min
same,Activity,[12],15 mL/min
CCCC/C(=C\c1ccc(OCC(=O)O)c(Cl)c1Cl)[N+](=O)[O-],Activity,[9],322 uEq/min
same,Activity,[10],78 uEq/min
same,Activity,[11],364 uEq/min
same,Activity,[12],4 mL/min
C/C(=C\c1ccc(OCC(=O)O)cc1)[N+](=O)[O-],Activity,[13],649 uEq/min
same,Activity,[9],82 uEq/min
same,Activity,[10],12 uEq/min
same,Activity,[14],70 uEq/min
same,Activity,[11],61 uEq/min
same,Activity,[15],611 uEq/min
same,Activity,[12],2 mL/min
same,Activity,[16],6 mL/min
same,Activity,[5],6 milliequivalent
same,Activity,[6],2 milliequivalent
same,Activity,[7],4 milliequivalent
same,Activity,[8],378 mL
CC/C(=C\c1cc(Cl)cc(Cl)c1OCC(=O)O)[N+](=O)[O-],Activity,[13],71 uEq/min
same,Activity,[14],29 uEq/min
same,Activity,[15],6 uEq/min
same,Activity,[16],3 mL/min
C/C(=C\c1ccc(OCC(=O)O)c(Cl)c1Cl)[N+](=O)[O-],Activity,[9],2128 uEq/min
same,Activity,[10],104 uEq/min
same,Activity,[11],2163 uEq/min
same,Activity,[12],11 mL/min
same,Activity,[21],25 milliequivalent
same,Activity,[22],7 milliequivalent
same,Activity,[23],31 milliequivalent
same,Activity,[24],628 mL
C/C(=C\c1ccc(OCC(=O)O)c2ccccc12)[N+](=O)[O-],Activity,[9],1612 uEq/min
same,Activity,[10],128 uEq/min
same,Activity,[11],1659 uEq/min
same,Activity,[12],15 mL/min
same,Activity,[17],33 milliequivalent
same,Activity,[18],7 milliequivalent
same,Activity,[19],39 milliequivalent
same,Activity,[20],538 mL
CC/C(=C\c1ccc(OCCCC(=O)O)c(Cl)c1Cl)[N+](=O)[O-],Activity,[1],62 uEq/min
same,Activity,[2],29 uEq/min
same,Activity,[3],28 uEq/min
same,Activity,[4],3 mL/min
CC/C(=C\c1ccc(OCC(=O)O)cc1Cl)[N+](=O)[O-],Activity,[9],1398 uEq/min
same,Activity,[10],101 uEq/min
same,Activity,[11],1431 uEq/min
same,Activity,[12],13 mL/min
C/C(=C\c1cc(Cl)ccc1OCC(=O)O)[N+](=O)[O-],Activity,[9],22 uEq/min
same,Activity,[10],17 uEq/min
same,Activity,[11],7 uEq/min
same,Activity,[12],2 mL/min
C/C(=C\c1ccc(C(=O)O)cc1Cl)[N+](=O)[O-],Activity,[13],364 uEq/min
same,Activity,[14],45 uEq/min
same,Activity,[15],335 uEq/min
same,Activity,[16],7 mL/min
CC(=O)/C=C/c1ccc(OCC(=O)O)c(Cl)c1Cl,Activity,[1],911 uEq/min
same,Activity,[2],76 uEq/min
same,Activity,[3],1080 µequiv/min
same,Activity,[4],8 mL/min
CCCCC/C(=C\c1ccc(OCC(=O)O)c(Cl)c1Cl)[N+](=O)[O-],Activity,[9],179 uEq/min
same,Activity,[10],56 uEq/min
same,Activity,[11],269 uEq/min
same,Activity,[12],3 mL/min
same,Activity,[17],10 milliequivalent
same,Activity,[18],3 milliequivalent
same,Activity,[19],9 milliequivalent
same,Activity,[20],413 mL
CC/C(=C\c1ccc(OCC(=O)O)c2ccccc12)[N+](=O)[O-],Activity,[9],1848 uEq/min
same,Activity,[10],179 uEq/min
same,Activity,[11],2036 uEq/min
same,Activity,[12],13 mL/min
